Experimental data reported in ChEMBL document CHEMBL4350961, “Discovery of Pyrrolo[3,2- d]pyrimidin-4-one Derivatives as a New Class of Potent and Cell-Active Inhibitors of P300/CBP-Associated Factor Bromodomain” (J Med Chem, 2019).
The source made the active and inactive calls.

How the values were obtained:
[1] = target: ATPase family AAA domain-containing protein 2B (Homo sapiens) (UniProt Q9ULI0); assay: Binding affinity to human partial length ATAD2B (Q955 to R1082 residues) expressed in bacterial expression system at 1 uM by BROMOscan assay
Sequence of ATPase family AAA domain-containing protein 2B (Homo sapiens) (Q9ULI0 whole entry, the tested form may be a part): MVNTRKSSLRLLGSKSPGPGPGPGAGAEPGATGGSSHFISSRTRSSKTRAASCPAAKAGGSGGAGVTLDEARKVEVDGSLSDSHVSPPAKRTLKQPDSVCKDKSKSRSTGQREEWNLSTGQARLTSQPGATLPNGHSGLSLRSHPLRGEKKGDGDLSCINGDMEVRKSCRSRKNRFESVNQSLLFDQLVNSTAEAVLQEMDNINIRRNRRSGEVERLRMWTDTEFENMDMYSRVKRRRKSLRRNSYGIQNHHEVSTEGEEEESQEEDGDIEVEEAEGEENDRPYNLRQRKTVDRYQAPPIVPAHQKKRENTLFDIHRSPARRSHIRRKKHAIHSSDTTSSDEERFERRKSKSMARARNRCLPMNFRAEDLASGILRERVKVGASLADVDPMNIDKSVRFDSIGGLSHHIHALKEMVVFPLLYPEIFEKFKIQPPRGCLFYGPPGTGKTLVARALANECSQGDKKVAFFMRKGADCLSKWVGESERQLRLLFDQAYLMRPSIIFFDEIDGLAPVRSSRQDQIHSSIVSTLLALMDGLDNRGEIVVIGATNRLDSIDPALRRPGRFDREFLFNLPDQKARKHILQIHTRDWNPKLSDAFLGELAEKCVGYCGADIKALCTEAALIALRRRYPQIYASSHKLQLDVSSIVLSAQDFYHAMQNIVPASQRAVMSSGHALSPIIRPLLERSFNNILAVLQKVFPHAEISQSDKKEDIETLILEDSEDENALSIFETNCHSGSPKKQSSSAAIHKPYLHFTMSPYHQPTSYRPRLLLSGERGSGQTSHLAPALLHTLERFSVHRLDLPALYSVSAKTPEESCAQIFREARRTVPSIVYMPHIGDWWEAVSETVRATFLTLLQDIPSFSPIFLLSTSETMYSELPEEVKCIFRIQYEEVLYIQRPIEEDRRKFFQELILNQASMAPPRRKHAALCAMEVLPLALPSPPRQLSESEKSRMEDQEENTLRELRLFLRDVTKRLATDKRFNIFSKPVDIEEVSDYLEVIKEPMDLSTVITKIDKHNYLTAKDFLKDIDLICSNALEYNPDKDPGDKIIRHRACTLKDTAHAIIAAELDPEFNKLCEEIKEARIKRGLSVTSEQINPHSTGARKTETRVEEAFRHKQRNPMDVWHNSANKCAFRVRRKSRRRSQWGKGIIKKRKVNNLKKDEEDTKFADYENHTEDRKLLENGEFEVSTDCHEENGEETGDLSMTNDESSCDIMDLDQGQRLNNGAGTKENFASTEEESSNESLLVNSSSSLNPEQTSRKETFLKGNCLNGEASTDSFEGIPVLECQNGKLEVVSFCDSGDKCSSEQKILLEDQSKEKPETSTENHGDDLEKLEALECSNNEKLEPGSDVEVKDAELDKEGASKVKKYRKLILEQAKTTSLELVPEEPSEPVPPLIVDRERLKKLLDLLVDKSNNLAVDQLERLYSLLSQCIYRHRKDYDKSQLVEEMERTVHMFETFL
Method in brief: (§1)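 BROMOscan bromodomain cross-screen run by an outside service, compound at 1 µM against 32 recombinant bromodomains. Binding given as percent of control.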

[2] = target: Bromodomain-containing protein 7 (Homo sapiens) (UniProt Q9NPI1); assay: Binding affinity to human partial length BRD7 (L125 to R254 residues) expressed in mammalian expression system at 1 uM by BROMOscan assay; method in brief: as §1
[3] = target: Activin receptor type-2A (Homo sapiens) (UniProt P27037); assay: Inhibition of recombinant human ACTR2 (162 to end residues) at 10 uM using casein as substrate measured after 120 mins in presence of [gamma33P]ATP by scintillation counting method
Sequence of Activin receptor type-2A (Homo sapiens) (P27037 whole entry): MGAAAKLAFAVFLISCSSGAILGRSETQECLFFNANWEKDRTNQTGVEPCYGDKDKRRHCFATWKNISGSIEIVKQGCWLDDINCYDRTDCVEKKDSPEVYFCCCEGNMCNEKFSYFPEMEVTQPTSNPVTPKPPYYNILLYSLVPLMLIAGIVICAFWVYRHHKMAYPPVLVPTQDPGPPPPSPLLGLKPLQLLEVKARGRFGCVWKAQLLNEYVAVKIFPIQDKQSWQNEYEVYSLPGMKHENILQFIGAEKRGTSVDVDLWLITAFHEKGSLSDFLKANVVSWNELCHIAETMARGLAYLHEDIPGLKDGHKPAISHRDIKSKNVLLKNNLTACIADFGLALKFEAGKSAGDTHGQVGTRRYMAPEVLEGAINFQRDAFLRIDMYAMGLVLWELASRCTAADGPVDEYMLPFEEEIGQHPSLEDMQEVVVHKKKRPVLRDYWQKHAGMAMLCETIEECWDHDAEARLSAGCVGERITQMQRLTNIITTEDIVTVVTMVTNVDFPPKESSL

[4] = target: Bone morphogenetic protein receptor type-1B (Homo sapiens) (UniProt O00238); assay: Inhibition of recombinant human ALK6 (148 to end residues) at 10 uM using casein as substrate measured after 40 mins in presence of [gamma33P]ATP by scintillation counting method
[5] = target: Aurora kinase C (Homo sapiens) (UniProt Q9UQB9); assay: Inhibition of recombinant human AURKC (35 to end residues) at 10 uM using AKRRRLSSLRA as substrate measured after 40 mins in presence of [gamma33P]ATP by scintillation counting method
[6] = target: Calcium/calmodulin-dependent protein kinase type II subunit alpha (Homo sapiens) (UniProt Q9UQM7); assay: Inhibition of recombinant full-length human CaMK2alpha at 10 uM using calmodulin as substrate measured after 40 mins in presence of [gamma33P]ATP by scintillation counting method
Sequence of Calcium/calmodulin-dependent protein kinase type II subunit alpha (Homo sapiens) (Q9UQM7 whole entry, the tested form may be a part): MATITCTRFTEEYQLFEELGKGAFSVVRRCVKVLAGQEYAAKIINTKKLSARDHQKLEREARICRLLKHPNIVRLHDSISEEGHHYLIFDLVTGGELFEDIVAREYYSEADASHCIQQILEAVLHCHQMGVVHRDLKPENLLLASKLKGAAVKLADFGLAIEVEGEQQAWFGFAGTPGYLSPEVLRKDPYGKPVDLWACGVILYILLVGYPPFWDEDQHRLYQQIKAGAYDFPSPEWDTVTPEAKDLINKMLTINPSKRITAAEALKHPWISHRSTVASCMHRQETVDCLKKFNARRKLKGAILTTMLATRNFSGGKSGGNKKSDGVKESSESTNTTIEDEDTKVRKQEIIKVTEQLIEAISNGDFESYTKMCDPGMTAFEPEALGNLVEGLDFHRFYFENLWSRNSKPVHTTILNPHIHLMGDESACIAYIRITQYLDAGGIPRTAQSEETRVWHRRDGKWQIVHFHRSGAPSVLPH

[7] = target: Calcium/calmodulin-dependent protein kinase type II subunit gamma (Homo sapiens) (UniProt Q13555); assay: Inhibition of recombinant full-length human CaMK2gamma (1 to 330 residues) at 10 uM using calmodulin as substrate measured after 40 mins in presence of [gamma33P]ATP by scintillation counting method
[8] = target: CDK2/Cyclin A2 (Homo sapiens) (UniProt P24941+P20248); assay: Inhibition of recombinant full-length human CDK2/cyclinA at 10 uM using histone H1 as substrate measured after 40 mins in presence of [gamma33P]ATP by scintillation counting method; assay type: protein-complex assay
[9] = system: Epidermal growth factor receptor (Homo sapiens), P00533 [L858R]; assay: Inhibition of recombinant human EGFR L858R mutant (696 to end residues) at 10 uM using poly(Glu, Tyr) 4:1 as substrate measured after 40 mins in presence of [gamma33P]ATP by scintillation counting method
[10] = system: Epidermal growth factor receptor (Homo sapiens), P00533 [L861Q]; assay: Inhibition of recombinant human EGFR L861Q mutant (696 to end residues) at 10 uM using poly(Glu, Tyr) 4:1 as substrate measured after 40 mins in presence of [gamma33P]ATP by scintillation counting method
[11] = system: Epidermal growth factor receptor (Homo sapiens), P00533 [T790M]; assay: Inhibition of recombinant human EGFR T790M mutant (696 to end residues) at 10 uM using GGMEDIYFEFMGGKKK as substrate measured after 40 mins in presence of [gamma33P]ATP by scintillation counting method
[12] = system: eIF-2-alpha kinase GCN2 (Homo sapiens), Q9P2K8 [E556G]; assay: Inhibition of recombinant full-length human GCN2 E556G mutant at 10 uM using RSRSRSRSRSRSRSR as substrate measured after 40 mins in presence of [gamma33P]ATP by scintillation counting method
[13] = target: Tyrosine-protein kinase JAK1 (Homo sapiens) (UniProt P23458); assay: Inhibition of recombinant human JAK1 (866 to end residues) at 10 uM using GEEPLYWSFPAKKK as substrate measured after 40 mins in presence of [gamma33P]ATP by scintillation counting method
[14] = target: Tyrosine-protein kinase JAK3 (Homo sapiens) (UniProt P52333); assay: Inhibition of recombinant human JAK3 (781 to end residues) at 10 uM using GGEEEEYFELVKKKK as substrate measured after 40 mins in presence of [gamma33P]ATP by scintillation counting method
[15] = target: Serine/threonine-protein kinase 4 (Homo sapiens) (UniProt Q13043); assay: Inhibition of recombinant full-length human MST1 at 10 uM using KKSRGDYMTMQIG as substrate measured after 40 mins in presence of [gamma33P]ATP by scintillation counting method
[16] = target: Myosin-IIIb (Homo sapiens) (UniProt Q8WXR4); assay: Inhibition of recombinant full-length human MYO3B (1 to 326 residues) at 10 uM using RLGRDKYKTLRQIRQ as substrate measured after 40 mins in presence of [gamma33P]ATP by scintillation counting method
Sequence of Myosin-IIIb (Homo sapiens) (Q8WXR4 whole entry, the tested form may be a part): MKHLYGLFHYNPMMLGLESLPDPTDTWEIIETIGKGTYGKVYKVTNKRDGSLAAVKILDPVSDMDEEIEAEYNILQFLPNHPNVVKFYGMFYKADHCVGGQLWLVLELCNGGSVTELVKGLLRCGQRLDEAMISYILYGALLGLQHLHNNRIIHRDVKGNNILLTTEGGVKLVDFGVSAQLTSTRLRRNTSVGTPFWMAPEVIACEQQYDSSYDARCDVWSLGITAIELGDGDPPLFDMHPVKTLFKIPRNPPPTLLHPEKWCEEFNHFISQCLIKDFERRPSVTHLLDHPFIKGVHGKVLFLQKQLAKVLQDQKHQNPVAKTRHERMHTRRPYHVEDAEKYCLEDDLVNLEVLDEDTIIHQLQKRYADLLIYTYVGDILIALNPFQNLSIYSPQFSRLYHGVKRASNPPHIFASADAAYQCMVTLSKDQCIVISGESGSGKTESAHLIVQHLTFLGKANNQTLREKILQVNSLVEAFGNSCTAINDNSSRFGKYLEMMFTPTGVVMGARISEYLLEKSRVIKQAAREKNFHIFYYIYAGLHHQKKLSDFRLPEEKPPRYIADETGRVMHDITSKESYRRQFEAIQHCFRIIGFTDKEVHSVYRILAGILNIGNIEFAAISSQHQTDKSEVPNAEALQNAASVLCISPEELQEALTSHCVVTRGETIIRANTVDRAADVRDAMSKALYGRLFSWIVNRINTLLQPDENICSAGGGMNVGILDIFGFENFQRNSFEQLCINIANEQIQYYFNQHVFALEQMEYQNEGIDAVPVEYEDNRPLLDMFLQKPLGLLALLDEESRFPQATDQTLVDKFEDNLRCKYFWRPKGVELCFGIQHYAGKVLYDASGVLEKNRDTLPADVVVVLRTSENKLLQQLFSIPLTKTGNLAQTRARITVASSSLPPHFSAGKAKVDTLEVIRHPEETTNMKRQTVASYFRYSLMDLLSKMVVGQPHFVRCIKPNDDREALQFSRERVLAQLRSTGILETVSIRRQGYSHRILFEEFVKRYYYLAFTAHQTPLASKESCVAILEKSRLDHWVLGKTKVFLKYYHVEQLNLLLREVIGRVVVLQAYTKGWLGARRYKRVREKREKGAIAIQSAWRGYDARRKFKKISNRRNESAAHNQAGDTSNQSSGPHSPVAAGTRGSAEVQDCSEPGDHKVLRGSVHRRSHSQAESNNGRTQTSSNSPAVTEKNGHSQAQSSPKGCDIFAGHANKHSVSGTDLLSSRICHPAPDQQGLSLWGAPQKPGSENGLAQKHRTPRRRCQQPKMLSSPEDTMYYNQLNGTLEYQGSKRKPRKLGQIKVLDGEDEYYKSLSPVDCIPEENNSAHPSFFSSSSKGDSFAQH

[17] = target: Protein kinase C beta type (Homo sapiens) (UniProt P05771); assay: Inhibition of recombinant human PKCbeta1 (2 to end residues) at 10 uM using histone H1 as substrate measured after 40 mins in presence of [gamma33P]ATP by scintillation counting method
[18] = system: Ribosomal protein S6 kinase alpha-1 (Rattus norvegicus), Q63531 [S637N,G697A]; assay: Inhibition of recombinant full-length rat Rsk1 S637N/G697A mutant at 10 uM using KKKNRTLSVA as substrate measured after 40 mins in presence of [gamma33P]ATP by scintillation counting method
[19] = target: Serine/threonine-protein kinase SIK3 (Homo sapiens) (UniProt Q9Y2K2); assay: Inhibition of human SIK3 (1 to 307 residues) using KKKVSRSGLYRSPSMPENLNRPR as substrate measured after 40 mins in presence of [gamma33P]ATP by scintillation counting method
Method in brief: (§2)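 Kinase panel of 422 kinases screened by Eurofins KinaseProfiler at a single test-compound concentration of 10 µM.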

[20] = target: Serine/threonine-protein kinase 16 (Homo sapiens) (UniProt O75716); assay: Inhibition of human STK16 at 10 uM by radiometric method; method in brief: as §2
[21] = target: Serine/threonine-protein kinase WNK4 (Homo sapiens) (UniProt Q96J92); assay: Inhibition of human WNK4 using myelin basic protein as substrate measured after 120 mins in presence of [gamma33P]ATP by scintillation counting method
Sequence of Serine/threonine-protein kinase WNK4 (Homo sapiens) (Q96J92 whole entry): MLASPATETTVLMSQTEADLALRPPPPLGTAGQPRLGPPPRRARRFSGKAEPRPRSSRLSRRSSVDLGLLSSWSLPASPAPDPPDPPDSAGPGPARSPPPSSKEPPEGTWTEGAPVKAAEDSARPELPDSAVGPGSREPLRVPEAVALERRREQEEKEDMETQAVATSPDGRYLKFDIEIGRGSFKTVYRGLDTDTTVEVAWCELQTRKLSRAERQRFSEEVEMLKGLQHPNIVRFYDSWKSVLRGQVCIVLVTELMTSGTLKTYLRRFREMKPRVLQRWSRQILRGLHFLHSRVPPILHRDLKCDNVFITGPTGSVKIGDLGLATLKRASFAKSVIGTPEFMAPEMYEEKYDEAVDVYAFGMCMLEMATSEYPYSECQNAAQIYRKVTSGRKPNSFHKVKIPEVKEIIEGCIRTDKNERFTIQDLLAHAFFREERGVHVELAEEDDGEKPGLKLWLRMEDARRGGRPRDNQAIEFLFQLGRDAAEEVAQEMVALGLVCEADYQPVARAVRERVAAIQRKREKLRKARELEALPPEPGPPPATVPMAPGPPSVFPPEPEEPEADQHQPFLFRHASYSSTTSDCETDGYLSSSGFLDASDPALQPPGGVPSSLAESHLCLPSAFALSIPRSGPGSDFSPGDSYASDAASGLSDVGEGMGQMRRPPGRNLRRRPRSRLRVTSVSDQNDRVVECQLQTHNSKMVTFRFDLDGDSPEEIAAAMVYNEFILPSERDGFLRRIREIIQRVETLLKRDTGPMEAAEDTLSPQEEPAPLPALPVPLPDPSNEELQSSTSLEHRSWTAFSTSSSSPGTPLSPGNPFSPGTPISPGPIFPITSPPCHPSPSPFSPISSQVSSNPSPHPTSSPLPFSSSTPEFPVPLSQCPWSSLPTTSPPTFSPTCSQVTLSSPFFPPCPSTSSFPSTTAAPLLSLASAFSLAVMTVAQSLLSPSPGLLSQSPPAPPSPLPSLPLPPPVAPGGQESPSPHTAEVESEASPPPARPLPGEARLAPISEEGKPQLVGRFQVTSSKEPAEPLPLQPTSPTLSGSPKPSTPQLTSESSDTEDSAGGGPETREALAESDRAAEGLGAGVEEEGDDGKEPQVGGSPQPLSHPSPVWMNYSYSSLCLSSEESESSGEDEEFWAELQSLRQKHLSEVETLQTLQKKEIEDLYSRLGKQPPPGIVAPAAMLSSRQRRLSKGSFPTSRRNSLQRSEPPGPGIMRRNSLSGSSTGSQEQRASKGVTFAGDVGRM

[22] = target: DNA-dependent protein kinase catalytic subunit (Homo sapiens) (UniProt P78527); assay: Inhibition of recombinant full-length human DNA-PK at 10 uM using GST-cMyc-p53 as substrate measured after 40 mins by fluorescence assay
Mus musculus = species on record: Mus musculus; assay: Inhibition of recombinant full-length mouse PI3K p110alpha/p85alpha at 10 uM using phosphatidylinositol-4, 5-bisphosphate as substrate measured after 40 mins by HTRF assay
[23] = system: PI3-kinase p110-alpha/p85-alpha (Homo sapiens), P27986+P42336 [E545K]; assay: Inhibition of recombinant full-length human PI3K p110alpha/p85alpha E545K mutant at 10 uM using phosphatidylinositol-4, 5-bisphosphate as substrate measured after 40 mins by fluorescence assay; assay type: protein-complex assay

CN1C[C@H](Nc2nc3cc[nH]c3c(=O)n2C)C[C@H](c2ccc3c(c2)OCCO3)C1
inactive: Activity [1] | Activity [2] | inhibition [3] | inhibition [4] | inhibition [5] | inhibition [6] | inhibition [7] | inhibition [8] | inhibition [9] | inhibition [10] | inhibition [11] | inhibition [12] | inhibition [13] | inhibition [14] | inhibition [15] | inhibition [16] | inhibition [17] | inhibition [18] | inhibition [19] | inhibition [20] | inhibition [21] | inhibition [22] | inhibition (Mus musculus) | inhibition [23]
